In ChEMBL document CHEMBL1128269, “Synthesis and biological evaluation of NK1 antagonists derived from L-tryptophan” (J Med Chem, 1995):

How the values were obtained:
Substance-P receptor [1] = biological target: T1, Substance-P receptor (Homo sapiens, UniProt P25103); experiment: Binding affinity against human Tachykinin receptor 1 expressed in CHO cells was measured by its ability to displace [125I]- Tyr-8 substance P.; type: cell-based
Mustela putorius furo [2] = experiment: Maximum change in the mean arterial blood pressure in the anesthetized ferret of substance P at 0.1 mg/Kg intravenous bolus; type: functional
Outline: (§1)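 Pentobarbitone-induced (40 mg/kg ip), barbitalone-maintained (300 mg/kg ip) ferret anesthesia; trachea cannulated, ventilated with room air; blood pressure recorded via femoral artery, compounds given via femoral vein as rising cumulative iv boluses in distilled water (1 mL/kg) or poly(ethylene glycol) (0.5 mL/kg), matched vehicle controls. Maximum change in mean arterial pressure, mean ± SD, at least three determinations.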

Mustela putorius furo [3] = experiment: Maximum change in the mean arterial blood pressure in the anesthetized ferret of substance P at 0.3 mg/Kg intravenous bolus; type: functional; outline: as §1
Mustela putorius furo [4] = experiment: Maximum change in the mean arterial blood pressure in the anesthetized ferret of substance P at 1 mg/Kg intravenous bolus; type: functional
Outline: (§2)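 Ferrets were anesthetized with sodium pentobarbitone (40 mg/kg ip), maintained with sodium barbitalone (300 mg/kg ip), tracheally cannulated and ventilated with room air. Blood pressure was recorded via the femoral artery. Rising cumulative iv bolus doses (vehicle: distilled water, 1 mL/kg, or PEG, 0.5 mL/kg) went in via the femoral vein, with vehicle controls. Maximum change in mean arterial pressure is mean ± SD, n≥3.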

Cavia porcellus = experiment: Inhibition of substance P-induced dermal plasma extravasation in the guinea pig 1 hr after oral dose; type: functional; details: PIG1, Plasma, read-out: ID50 (the source's name)
Outline: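 Guinea pigs were dosed orally 1 h before 0.5 pmol substance P was injected into the dorsal skin. Evans blue was given iv before the challenge. Plasma leakage was quantified from dye levels in the skin around the injection sites, and ID50 was expressed in mg/kg.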

Substance-P receptor [5] = biological target: Substance-P receptor (Homo sapiens, UniProt P25103, Q165A); experiment: Binding affinity against Gln165Ala mutant type human Tachykinin receptor 1 expressed in CHO cells was measured by its ability to displace [125I]- Tyr-8 substance P.; type: cell-based
Substance-P receptor [6] = biological target: T1, Substance-P receptor; experiment: Binding affinity against wild type human Tachykinin receptor 1 expressed in CHO cells was measured by its ability to displace [125I]- Tyr-8 substance P.; type: cell-based
Mustela putorius furo [7] = experiment: Effect on heart rate of substance P antagonist was determined as change heart rate in the anesthetized ferret at 3 mg/Kg intravenous bolus; type: functional
Outline: (§3)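 Ferrets anesthetized with sodium pentobarbitone (40 mg/kg ip), maintained with sodium barbitalone (300 mg/kg ip); tracheal cannula with artificial ventilation on room air; femoral artery cannulated for recording, femoral vein for dosing. Rising cumulative iv bolus doses, in distilled water (1 mL/kg) or poly(ethylene glycol) (0.5 mL/kg), with matched vehicle controls. Change in heart rate, mean ± SD of at least three determinations.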

Mustela putorius furo [8] = experiment: Effect on heart rate of substance P antagonist was determined as change heart rate in the anesthetized ferret at 0.1 mg/Kg intravenous bolus; type: functional; outline: as §3
Mustela putorius furo [9] = experiment: Effect on heart rate of substance P antagonist was determined as change heart rate in the anesthetized ferret at 0.3 mg/Kg intravenous bolus; type: functional; outline: as §3
Mustela putorius furo [10] = experiment: Effect on heart rate of substance P antagonist was determined as change heart rate in the anesthetized ferret at 1 mg/Kg intravenous bolus; type: functional; outline: as §3
Mustela putorius furo [11] = experiment: Maximum change in the mean arterial blood pressure in the anesthetized ferret of substane P at 0.1 mg/Kg intravenous bolus; type: functional; outline: as §1
Mustela putorius furo [12] = experiment: Maximum change in the mean arterial blood pressure in the anesthetized ferret of substane P at 0.3 mg/Kg intravenous bolus; type: functional; outline: as §1
Mustela putorius furo [13] = experiment: Maximum change in the mean arterial blood pressure in the anesthetized ferret of substane P at 1 mg/Kg intravenous bolus; type: functional; outline: as §1
Mustela putorius furo [14] = experiment: Maximum change in the mean arterial blood pressure in the anesthetized ferret of substane P at 3 mg/Kg intravenous bolus; type: functional; outline: as §1
Mustela putorius furo [15] = experiment: Maximum change in the mean arterial blood pressure in the anesthetized ferret of substance P at 3 mg/Kg intravenous bolus; type: functional; outline: as §2

Sequence of Substance-P receptor (Homo sapiens, UniProt P25103, Q165A) (P25103 whole entry Q165A): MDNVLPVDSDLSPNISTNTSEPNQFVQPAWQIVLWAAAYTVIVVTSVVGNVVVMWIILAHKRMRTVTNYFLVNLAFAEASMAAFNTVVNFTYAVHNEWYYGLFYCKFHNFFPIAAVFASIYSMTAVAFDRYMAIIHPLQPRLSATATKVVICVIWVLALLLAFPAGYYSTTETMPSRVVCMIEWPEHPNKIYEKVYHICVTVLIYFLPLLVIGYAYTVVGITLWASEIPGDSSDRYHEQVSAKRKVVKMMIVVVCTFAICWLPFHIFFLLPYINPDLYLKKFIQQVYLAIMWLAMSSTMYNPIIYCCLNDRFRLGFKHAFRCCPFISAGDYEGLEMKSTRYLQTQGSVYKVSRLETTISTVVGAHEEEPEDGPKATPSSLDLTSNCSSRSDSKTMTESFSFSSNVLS
T1 sequence (P25103 whole entry): as the sequence (P25103 whole entry Q165A) above, with A165Q counted along it

## O=C(Cc1cnc[nH]1)N[C@@H](Cc1c[nH]c2ccccc12)C(=O)CCc1cc(C(F)(F)F)cc(C(F)(F)F)c1
Substance-P receptor [1]
  IC50: 3.8 nM

## COc1ccccc1CN[C@H]1CCCN[C@H]1c1ccccc1 [CP-99994]
Mustela putorius furo [2]
  MABP: 10
Mustela putorius furo [3]
  MABP: 13
Mustela putorius furo [4]
  MABP: 12
Cavia porcellus
  ED50: 1.6 mg/kg

## O=C(CCCN1CCCC1)N[C@@H](Cc1c[nH]c2ccccc12)C(=O)CCc1cc(C(F)(F)F)cc(C(F)(F)F)c1
Substance-P receptor [1]
  IC50: 0.3 nM

## O=C(CCN1CCCCC1)N[C@@H](Cc1c[nH]c2ccccc12)C(=O)CCc1cc(C(F)(F)F)cc(C(F)(F)F)c1
Substance-P receptor [1]
  IC50: 0.6 nM

## O=C(CCCN1CCOCC1)N[C@@H](Cc1c[nH]c2ccccc12)C(=O)CCc1cc(C(F)(F)F)cc(C(F)(F)F)c1
Substance-P receptor [5]
  IC50: 1.4 nM
Substance-P receptor [1]
  IC50: 0.17 nM
Substance-P receptor [6]
  IC50: 0.24 nM

## O=C(CCC1CCNCC1)N[C@@H](Cc1c[nH]c2ccccc12)C(=O)CCc1cc(C(F)(F)F)cc(C(F)(F)F)c1
Substance-P receptor [1]
  IC50: 0.37 nM

## CN(C)CCCCC(=O)N[C@@H](Cc1c[nH]c2ccccc12)C(=O)CCc1cc(C(F)(F)F)cc(C(F)(F)F)c1
Substance-P receptor [1]
  IC50: 0.6 nM

## CC(=O)N[C@H](COCc1cc(C)cc(C)c1)Cc1c[nH]c2ccccc12
Substance-P receptor [1]
  IC50: 767 nM

## O=C(CN1CCOCC1)N[C@@H](Cc1c[nH]c2ccccc12)C(=O)CCc1cc(C(F)(F)F)cc(C(F)(F)F)c1
Substance-P receptor [5]
  IC50: 4 nM
Substance-P receptor [1]
  IC50: 3.5 nM
Substance-P receptor [6]
  IC50: 2 nM

## COc1ccccc1CN[C@H]1C2CCN(CC2)[C@H]1C(c1ccccc1)c1ccccc1 [CP-96345]
Mustela putorius furo [7]
  Change in heart rate: 65
Mustela putorius furo [8]
  Change in heart rate: 7
Mustela putorius furo [9]
  Change in heart rate: 13
Mustela putorius furo [10]
  Change in heart rate: 21
Mustela putorius furo [11]
  MABP: 11
Mustela putorius furo [12]
  MABP: 21
Mustela putorius furo [13]
  MABP: 46
Mustela putorius furo [14]
  MABP: 63

## O=C(CCc1ccncc1)N[C@@H](Cc1c[nH]c2ccccc12)C(=O)CCc1cc(C(F)(F)F)cc(C(F)(F)F)c1
Substance-P receptor [1]
  IC50: 0.47 nM

## Cc1cc(C)cc(CN(C)C(=O)[C@H](Cc2c[nH]c3ccccc23)NC(=O)c2ccccc2)c1
Substance-P receptor [1]
  IC50: 1030 nM

## CN(C)CCCC(=O)N[C@@H](Cc1c[nH]c2ccccc12)C(=O)CCc1cc(C(F)(F)F)cc(C(F)(F)F)c1
Cavia porcellus
  ED50: 4 mg/kg
Substance-P receptor [1]
  IC50: 0.7 nM

## CN(C)CCC(=O)N[C@@H](Cc1c[nH]c2ccccc12)C(=O)CCc1cc(C(F)(F)F)cc(C(F)(F)F)c1
Cavia porcellus
  ED50: 10 mg/kg

## FC(F)(F)c1cccc(CO[C@H]2C3CCN(CC3)[C@H]2C(c2ccccc2)c2ccccc2)c1
Substance-P receptor [5]
  IC50: 2100 nM
Substance-P receptor [1]
  IC50: 53 nM
Substance-P receptor [6]
  IC50: 53 nM

## O=C(CCc1cc(C(F)(F)F)cc(C(F)(F)F)c1)[C@H](Cc1c[nH]c2ccccc12)NC(=O)C12CCN(CC1)CC2
Mustela putorius furo [7]
  Change in heart rate: 1
Mustela putorius furo [8]
  Change in heart rate: 3
Mustela putorius furo [9]
  Change in heart rate: 2
Mustela putorius furo [10]
  Change in heart rate: 1
Mustela putorius furo [2]
  MABP: 2
Mustela putorius furo [3]
  MABP: 4
Mustela putorius furo [4]
  MABP: 18
Mustela putorius furo [15]
  MABP: 34
Cavia porcellus
  ED50: 1.8 mg/kg
Substance-P receptor [5]
  IC50: 8 nM
Substance-P receptor [1]
  IC50: 0.9 nM
Substance-P receptor [6]
  IC50: 1 nM

## O=C(Cc1ccncc1)N[C@@H](Cc1c[nH]c2ccccc12)C(=O)CCc1cc(C(F)(F)F)cc(C(F)(F)F)c1
Mustela putorius furo [4]
  MABP: -20
Cavia porcellus
  ED50: 1.9 mg/kg
Substance-P receptor [5]
  IC50: 10 nM
Substance-P receptor [1]
  IC50: 0.5 nM
Substance-P receptor [6]
  IC50: 0.4 nM
